In test [1] the test system is M1. The settings on record: cited from earlier work; for IC50: read-out: M1 IC50, MLSCN screen hit.
Test [2] deals with hM3 (Homo sapiens, UniProt P20309). Nature of the test: calcium mobilization assay, hM3 CHO-K1 cells. The test is classed as cell-based. On the technique in general: Calcium assays in cells follow changes in intracellular calcium, usually with a dye or a luminescent sensor.
Test [3] concerns the target T1, hM2 (Homo sapiens, UniProt P08172).
T1 sequence (P08172 1-466): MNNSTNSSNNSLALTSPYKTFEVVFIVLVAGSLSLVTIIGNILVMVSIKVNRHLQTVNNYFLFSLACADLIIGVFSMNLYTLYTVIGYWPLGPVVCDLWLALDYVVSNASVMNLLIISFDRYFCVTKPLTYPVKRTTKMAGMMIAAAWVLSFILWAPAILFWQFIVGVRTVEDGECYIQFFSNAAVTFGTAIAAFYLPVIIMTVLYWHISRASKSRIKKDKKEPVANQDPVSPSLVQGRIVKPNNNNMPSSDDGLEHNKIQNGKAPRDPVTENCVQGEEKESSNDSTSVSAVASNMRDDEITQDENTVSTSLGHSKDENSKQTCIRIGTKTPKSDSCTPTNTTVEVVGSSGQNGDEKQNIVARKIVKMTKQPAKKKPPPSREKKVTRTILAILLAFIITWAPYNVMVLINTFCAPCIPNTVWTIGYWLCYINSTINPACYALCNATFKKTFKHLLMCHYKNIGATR
The test can be described thus: calcium mobilization assay, hM2 CHO cells with Gqi5 chimeric G protein. The test is classed as cell-based. The settings on record: compound at 10 μM. Put shortly: (§1)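 CHO-K1 cells stably expressing human receptor (M2 line also stably transfected with Gqi5 chimeric G protein so it signals through calcium; M5 line without chimera) were plated overnight. Cells were loaded with 2 μM Fluo-4 AM in HBSS/20 mM HEPES/2.5 mM probenecid, pH 7.4, for 45 min at 37°C, then dye was replaced with buffer. Cells were pre-incubated with 10 μM test compound, then given sub-maximal acetylcholine or carbachol. Signal was normalized to baseline and expressed as % of maximal acetylcholine response.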

The target of test [4] is T2, hM5 (Homo sapiens, UniProt P08912).
T2 sequence (P08912 1-532): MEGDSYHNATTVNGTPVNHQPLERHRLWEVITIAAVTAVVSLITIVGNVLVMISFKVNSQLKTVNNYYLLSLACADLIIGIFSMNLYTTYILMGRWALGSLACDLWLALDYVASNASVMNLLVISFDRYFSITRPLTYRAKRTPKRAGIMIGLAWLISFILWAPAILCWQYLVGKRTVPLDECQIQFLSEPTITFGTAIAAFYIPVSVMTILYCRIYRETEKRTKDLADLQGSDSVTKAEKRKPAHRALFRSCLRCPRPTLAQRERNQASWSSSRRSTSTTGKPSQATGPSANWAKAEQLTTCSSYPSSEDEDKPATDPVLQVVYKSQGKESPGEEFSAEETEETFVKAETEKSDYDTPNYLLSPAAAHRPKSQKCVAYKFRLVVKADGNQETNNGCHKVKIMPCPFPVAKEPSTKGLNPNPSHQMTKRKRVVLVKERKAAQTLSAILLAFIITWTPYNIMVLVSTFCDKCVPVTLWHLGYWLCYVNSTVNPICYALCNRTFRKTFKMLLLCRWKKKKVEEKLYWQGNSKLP
Nature of the test: calcium mobilization assay, hM5 CHO-K1 cells. The class given is cell-based. The conditions noted are these: compound at 10 μM. The method in brief: as §1

The structures appear in SMILES notation. Like-named read-outs stand apart in the source and are kept apart here. A value given as a limit tells only on which side of the number the result lay.

Broadly, the IC50 is the point on the concentration scale where inhibition reaches its midpoint.

Chain of hM3 (P20309 whole entry): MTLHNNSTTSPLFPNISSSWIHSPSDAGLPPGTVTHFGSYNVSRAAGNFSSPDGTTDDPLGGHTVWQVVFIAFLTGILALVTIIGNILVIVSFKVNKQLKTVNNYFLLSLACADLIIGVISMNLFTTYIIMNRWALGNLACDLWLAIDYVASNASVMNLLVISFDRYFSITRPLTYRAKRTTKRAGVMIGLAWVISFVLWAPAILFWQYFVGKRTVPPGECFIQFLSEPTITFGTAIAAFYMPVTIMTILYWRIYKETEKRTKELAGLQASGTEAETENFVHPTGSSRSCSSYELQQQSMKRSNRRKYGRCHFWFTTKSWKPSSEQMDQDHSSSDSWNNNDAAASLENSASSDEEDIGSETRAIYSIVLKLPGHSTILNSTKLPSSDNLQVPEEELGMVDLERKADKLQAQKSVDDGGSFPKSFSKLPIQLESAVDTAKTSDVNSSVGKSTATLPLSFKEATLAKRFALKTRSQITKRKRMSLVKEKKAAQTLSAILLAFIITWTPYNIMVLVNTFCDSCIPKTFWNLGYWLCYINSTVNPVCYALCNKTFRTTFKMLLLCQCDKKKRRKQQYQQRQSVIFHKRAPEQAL

On to `CCN1CCN(c2ccc(NC(=O)CCC3CCCC3)cc2Cl)CC1` [Compound 5], for which the “selectivity versus M4” value in test [1] (M1 over M4) is listed as above 340 fold. Also, the IC50 in test [1] is 0.441 µM.

As for `CCN1CCN(c2ccc(NC(=O)c3ccccc3)cc2Cl)CC1` [Compound 6], the “selectivity versus M2-M5” value in test [1] (M1 over M2-M5) is listed as above 30 fold. Also, in test [1] (original sample), the IC50 was 5 µM.

With `CCN1CCN(c2ccc(NC(=O)c3ccccc3Cl)cc2Cl)CC1` [Compound 8a], the IC50 in test [2] stood at 8.2 µM.

On to `CCN1CCN(c2ccc(NC(=O)c3cc(C(F)(F)F)cc(C(F)(F)F)c3)cc2Cl)CC1` [Compound 8i], for which the “effect on an ACh EC80 on M2” value in test [3] is “little effect”. Also, the “effect on an ACh EC80 on M3” value in test [2] (compound at 10 μM) is “little effect”. Moreover, the “effect on an ACh EC80 on M5” value in test [4] was “little effect”.

The values above are taken from publication PMC2843780 (Bioorganic & medicinal chemistry letters, 2010).
